# The source made the active and inactive calls.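 How the source made its calls, unless noted: active means fluorescence slope after compound addition differing from the mean of all tested samples at 99.7% confidence, mostly higher but some lower; inactive means the rest.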
# Tests used:
# [1] = inhibitors of TNFa-induced NFkB p65 translocation, primary screen, imaging, HUVEC, MLSMR starter and 10KST1 sets (AID 438;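 active means inhibition above 20% together with a positive visual image hit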;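 further: compound added about 3h40 before a 20 min TNFalpha stimulation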;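 on inhibition: signal is the nuclear over cytoplasmic p65 intensity ratio per well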); conditions: HUVEC TNFa-induced p65 nuclear translocation; cell count: measured here: nuclei count (cytotoxicity indicator), at 2.08 µM; inhibition: at 2 µM, stronger effect = higher value, 0% TNFa-plus-vehicle, 100% no-TNFa wells
# [2] = inhibitors of mutant huntingtin aggregation, primary screen, imaging, exon1htt(103Q)mCFP cells, high-content imaging (AID 483;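 active means visual image review flags a hit and inhibition of aggregation exceeds 20%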;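 further: compound exposure lasted 3 days before fixation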;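 on nuclei count: percent of the per-plate median nuclei count of sample wells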); conditions: exon1htt(103Q)mCFP cell line, aggregate imaging, at 2 µM; inhibition of aggregation: stronger effect = higher value; nuclei count: measured here: cell count, toxicity
# [3] = inhibitors of E-selectin induction by TNFa, primary screen, imaging, HUVEC, immunofluorescence, MLSMR starter and 10KST1 sets (AID 487;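 active means visually confirmed hit in the image check and inhibition above 20%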;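 on inhibition: signal is fraction of cell area covered by stained E-selectin grains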;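 on nuclei count: 100% = median nuclei count of all wells on the same plate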); conditions: HUVEC TNFalpha-induced E-selectin immunofluorescence imaging, at 2 µM; inhibition: stronger effect = higher value; nuclei count: measured here: cell number, toxicity
# [4] = target: Voltage-gated potassium channel subunit beta-2 (Rattus norvegicus) (UniProt P62483); test: KvBeta enzyme negative modulators, primary screen, biochemical, NADPH fluorescence (AID 622;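 active means fluorescence slope higher than the sample average by over 3 SD, cut at about -0.22 in these data, passing the limit was not always enough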;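 further: slope of raw intensity against log time taken from 70 to 1610 s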); conditions: recombinant KvBeta, 4-cyanobenzaldehyde reduction, at 10 µM, stronger effect = higher value
# Chain of Voltage-gated potassium channel subunit beta-2 (Rattus norvegicus) (P62483 whole entry, looked up): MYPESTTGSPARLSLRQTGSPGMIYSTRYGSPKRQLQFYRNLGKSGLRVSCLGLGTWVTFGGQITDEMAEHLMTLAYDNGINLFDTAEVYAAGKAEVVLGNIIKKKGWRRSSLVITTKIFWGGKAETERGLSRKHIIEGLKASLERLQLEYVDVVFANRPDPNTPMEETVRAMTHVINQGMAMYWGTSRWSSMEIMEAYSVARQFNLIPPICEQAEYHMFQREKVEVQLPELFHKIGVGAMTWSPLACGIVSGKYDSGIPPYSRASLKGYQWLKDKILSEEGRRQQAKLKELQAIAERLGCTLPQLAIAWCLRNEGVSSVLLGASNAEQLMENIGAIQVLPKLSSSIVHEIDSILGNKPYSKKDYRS
# [5] = target: Voltage-gated potassium channel subunit beta-2 (Rattus norvegicus) (UniProt P62483); test: KvBeta positive modulators, primary screen, biochemical, NADPH fluorescence (AID 623;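 active means NADPH fluorescence slope more negative than the mean of all samples by about 3 SD, 99.7% confidence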;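 further: fluorescence intensity change per second fitted from 20 to 320 s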); conditions: Recombinant KvBeta, NADPH fluorescence decrease slope, 10 min; at 10 µM; stronger effect = lower value
# [6] = target: Muscarinic acetylcholine receptor M4 (Homo sapiens) (UniProt P08173); test: compounds altering M4/GIRK thallium flux, either direction, primary screen, M4 allosteric agonist project, cell-based, HEK293 M4/GIRK, BTC-AM (AID 625); conditions: at 10 µM, actives lie on both sides;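 further: thallium influx through GIRK channels coupled to M4 in HEK293 cells with BTC-AM dye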
# Chain of Muscarinic acetylcholine receptor M4 (Homo sapiens) (P08173 whole entry, looked up): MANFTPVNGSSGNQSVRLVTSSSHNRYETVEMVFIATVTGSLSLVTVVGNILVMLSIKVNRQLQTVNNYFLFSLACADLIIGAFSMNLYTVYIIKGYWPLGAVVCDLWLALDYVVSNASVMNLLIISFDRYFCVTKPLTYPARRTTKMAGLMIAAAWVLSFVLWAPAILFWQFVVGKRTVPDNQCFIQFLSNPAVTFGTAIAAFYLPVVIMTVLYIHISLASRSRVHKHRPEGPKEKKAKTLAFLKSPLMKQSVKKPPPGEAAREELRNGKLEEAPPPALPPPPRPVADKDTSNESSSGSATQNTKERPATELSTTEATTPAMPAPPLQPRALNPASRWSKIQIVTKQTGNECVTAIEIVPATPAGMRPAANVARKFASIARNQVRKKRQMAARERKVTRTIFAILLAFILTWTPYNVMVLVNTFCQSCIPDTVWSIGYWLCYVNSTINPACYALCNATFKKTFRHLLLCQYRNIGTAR
# In short: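 Material – HEK293 cells with M4 receptor and GIRK channels · Buffer or medium – pH 7.3 thallium assay buffer · Doses – one dose, 10 µM final · Timing – cells overnight at 37 °C, BTC-AM loading 1 h, reads 2 min total · Measured by – kinetic fluorescence with BTC-AM dye · Controls – carbachol and DMSO controls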
# [7] = inhibitors of Sendai virus-induced IRF3 signaling, primary screen, TLR/RLR signaling modifier project, cell-based, Sendai virus stimulus, luciferase, 10K MLSCN set (AID 602276;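 active means inhibition at or above 50% at 10 µM; inactive means inhibition below 50%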;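 further: firefly luciferase from ISG56 promoter only with Renilla not read in this screen; 0% = Sendai virus plus DMSO and 100% = medium plus DMSO without virus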); conditions: HEK293 RL24 IRF3 luciferase reporter, at 10 µM, stronger effect = higher value
# [8] = inhibitors of poly I:C-induced TLR3 signaling, primary screen, cell-based, poly I:C stimulus, luciferase, 10K MLSCN set (AID 602277;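 active means inhibition of the reporter signal at or above 50%; inactive means inhibition below 50%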); conditions: HEK293-TLR3 RL24 IRF3 luciferase reporter, at 10 µM, stronger effect = higher value
structure (smiles),measurement,setting,value
O=S(=O)(NC1=NCCC1)c1cccs1,cell count,[1],524
same,inhibition,[1],-7% (inactive)
same,inhibition of aggregation,[2],11% (inactive)
same,nuclei count,[2],102%
same,inhibition,[3],27.1% (inactive)
same,nuclei count,[3],103%
same,fluorescence slope,[4],-0.353 (inactive)
same,NADPH fluorescence slope,[5],-4.6e-05 (inactive)
same,fluorescence slope,[6],0.00585 (inactive)
same,inhibition,[7],8.22% (inactive)
same,inhibition,[8],5.63% (inactive)
CCN(CC)C(=O)c1sc(NC(=O)c2ccco2)c(C#N)c1C,cell count,[1],752
same,inhibition,[1],-1.3% (inactive)
same,inhibition of aggregation,[2],-26% (inactive)
same,nuclei count,[2],118%
same,inhibition,[3],1.3% (inactive)
same,nuclei count,[3],117%
same,fluorescence slope,[4],-0.586 (inactive)
same,NADPH fluorescence slope,[5],1.3e-05 (inactive)
same,fluorescence slope,[6],0.00573 (inactive)
same,inhibition,[7],11.4% (inactive)
same,inhibition,[8],13.3% (inactive)
COC(=O)Cc1[nH]nc2c1C(C1C=CCCC1)C(C#N)=C(N)O2 (stereo not drawn),cell count,[1],592
same,inhibition,[1],5.7% (inactive)
same,inhibition of aggregation,[2],7.6% (inactive)
same,nuclei count,[2],90.6%
same,inhibition,[3],-0.2% (inactive)
same,nuclei count,[3],117%
same,fluorescence slope,[4],-0.41 (inactive)
same,NADPH fluorescence slope,[5],2.6e-05 (inactive)
same,fluorescence slope,[6],0.00509 (inactive)
same,inhibition,[7],18.7% (inactive)
same,inhibition,[8],26.3% (inactive)
C=CCn1cnc2c(NCc3ccccc3)ncnc21,cell count,[1],387
same,inhibition,[1],-13.3% (inactive)
same,inhibition of aggregation,[2],3% (inactive)
same,nuclei count,[2],98.8%
same,inhibition,[3],20.4% (inactive)
same,nuclei count,[3],142%
same,fluorescence slope,[4],-0.587 (inactive)
same,NADPH fluorescence slope,[5],3.1e-05 (inactive)
same,fluorescence slope,[6],0.00713 (inactive)
same,inhibition,[7],-54.3% (inactive)
same,inhibition,[8],-89% (inactive)
CC(=O)NCCn1c(SCC(=O)NCC2CCCO2)nc2ccccc2c1=O (stereo not drawn),cell count,[1],515
same,inhibition,[1],-8.5% (inactive)
same,inhibition of aggregation,[2],4.3% (inactive)
same,nuclei count,[2],110%
same,inhibition,[3],21.7% (inactive)
same,nuclei count,[3],103%
same,fluorescence slope,[4],-0.471 (inactive)
same,NADPH fluorescence slope,[5],5.6e-05 (inactive)
same,fluorescence slope,[6],0.00516 (inactive)
same,inhibition,[7],3.29% (inactive)
same,inhibition,[8],12.9% (inactive)
CN=C1CC(C)(C)CC(=O)/C1=C(/O)CCC(=O)NC,cell count,[1],367
same,inhibition,[1],10.4% (inactive)
same,inhibition of aggregation,[2],10.3% (inactive)
same,nuclei count,[2],104%
same,inhibition,[3],50.5% (inactive)
same,nuclei count,[3],90.9%
same,fluorescence slope,[4],-0.45 (inactive)
same,NADPH fluorescence slope,[5],-1.9e-05 (inactive)
same,fluorescence slope,[6],0.00526 (inactive)
same,inhibition,[7],13% (inactive)
same,inhibition,[8],15.4% (inactive)
S=c1[nH]c2ccc(Cl)cc2[nH]1,cell count,[1],457
same,inhibition,[1],-3.8% (inactive)
same,inhibition of aggregation,[2],-4% (inactive)
same,nuclei count,[2],91.1%
same,inhibition,[3],-78.7% (inactive)
same,nuclei count,[3],110%
same,fluorescence slope,[4],-0.449 (inactive)
same,NADPH fluorescence slope,[5],-3.7e-05 (inactive)
same,fluorescence slope,[6],0.00564 (inactive)
same,inhibition,[7],21.3% (inactive)
same,inhibition,[8],33.3% (inactive)
CN(C)c1ccc(/C=C/C(O)=C2/C(=O)N(C)C3(C)CC2c2ccccc2O3)cc1 (stereo not drawn),cell count,[1],356
same,inhibition,[1],-0.4% (inactive)
same,inhibition of aggregation,[2],-5.2% (inactive)
same,nuclei count,[2],102%
same,inhibition,[3],-68% (inactive)
same,nuclei count,[3],115%
same,fluorescence slope,[4],-0.521 (inactive)
same,NADPH fluorescence slope,[5],-2e-07 (inactive)
same,fluorescence slope,[6],0.0126 (active)
same,inhibition,[7],1.4% (inactive)
same,inhibition,[8],23.4% (inactive)
